The source of these data is ChEMBL document CHEMBL2203269, “Target-Activated Prodrugs (TAPs) for the Autoregulated Inhibition of MMP12” (ACS Med Chem Lett, 2012).

Residues, ends and D or L forms follow the SMILES beside them. *: point of attachment. Benzenesulfonyl(4-Ph) = O=S(=O)(c1ccc(-c2ccccc2)cc1)*; Benzenesulfonyl(4-OMe) = COc1ccc(S(=O)(=O)*)cc1

The target in data set [1] is Macrophage metalloelastase (Homo sapiens, UniProt P39900). Nature of the data set: Inhibition of human MMP12 by FRET reporter assay. Put shortly: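 Recombinant human MMP12 activity was read with the fluorogenic FRET reporter substrate LaRee5. Inhibition constants were reported as IC50.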
Sequence of Macrophage metalloelastase (P39900 whole entry): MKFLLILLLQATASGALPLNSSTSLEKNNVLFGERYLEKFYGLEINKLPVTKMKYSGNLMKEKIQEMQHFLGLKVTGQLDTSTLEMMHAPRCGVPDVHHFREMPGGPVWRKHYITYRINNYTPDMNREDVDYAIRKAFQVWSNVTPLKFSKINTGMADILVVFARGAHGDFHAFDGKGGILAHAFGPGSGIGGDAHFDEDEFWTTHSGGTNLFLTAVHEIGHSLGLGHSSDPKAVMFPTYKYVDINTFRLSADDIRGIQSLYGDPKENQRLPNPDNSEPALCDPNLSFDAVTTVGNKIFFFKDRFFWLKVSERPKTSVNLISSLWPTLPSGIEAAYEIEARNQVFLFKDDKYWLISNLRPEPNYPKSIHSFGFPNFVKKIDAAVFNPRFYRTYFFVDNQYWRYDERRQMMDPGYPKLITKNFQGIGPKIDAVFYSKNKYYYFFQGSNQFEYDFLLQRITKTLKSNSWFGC
In general terms: In a reporter assay the amount or activity of a reporter protein is the signal.

The nature of data set [2]: Half life in TCN buffer at pH 7.5. It counts as physicochemical. In outline: (§1)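 Compounds incubated without enzyme in TCN buffer, pH 7.5, at 37 °C. Spontaneous hydrolysis of the N-acylated sulfonamide was followed by HPLC over time, and half-lives (h) were derived from the traces.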
Data set [3] in a line: Stability of compound in heat inactivated fetal calf serum. Format: ADME. As to conditions: cattle; call rule not given here.
Data set [4] in a line: Stability of compound in fetal calf serum. The following applies: cattle. It counts as ADME.
Data set [5] can be described thus: Drug metabolism in TCN buffer assessed as hydrolysis at pH 7.5. Format: physicochemical. Put shortly:
as §1

As to `O=C(O)CNS(=O)(=O)c1ccc(-c2ccccc2)cc1`, in data set [1], it took 0.29 µM to reach half-maximal inhibition (IC50).
Take `COc1ccc(S(=O)(=O)N(CC(=O)O)C(=O)CNC(=O)[C@H](CC(C)C)NC(=O)[C@@H]2CCCN2C(=O)OCc2ccccc2)cc1`: the half-life (commonly the time in which the quantity being followed falls by half) in data set [2] was 27 h.
On the same count and under the same terms, in the case of `COc1ccc(S(=O)(=O)N(CC(=O)N[C@@H](CC(C)C)C(=O)N[C@@H](CCC(=O)O)C(=O)N[C@@H](CCC(=O)O)C(=O)N[C@@H](C)C(N)=O)C(=O)CNC(=O)[C@@H]2CCCN2C(=O)OCc2ccccc2)cc1` it was 6.4 h.
For the molecule `CC(C)C[C@H](NC(=O)CN(C(=O)[C@H](CC(C)C)NC(=O)[C@@H]1CCCN1C(=O)OCc1ccccc1)S(=O)(=O)c1ccc(-c2ccccc2)cc1)C(=O)N[C@@H](CCC(=O)O)C(=O)N[C@@H](CCC(=O)O)C(=O)N[C@@H](C)C(N)=O`, the Stability entry in data set [3] and in data set [4] was “Stable” throughout. In data set [2], the half-life is 5.1 h.
With `COc1ccc(S(=O)(=O)N(CC(=O)N[C@@H](CC(C)C)C(=O)N[C@@H](CCC(=O)O)C(=O)N[C@@H](CCC(=O)O)C(=O)N[C@@H](C)C(N)=O)C(=O)[C@H](CC(C)C)NC(=O)[C@@H]2CCCN2C(=O)OCc2ccccc2)cc1`, the half-life in data set [2] is 28 h.
Turning to `CC(C)C[C@H](NC(=O)[C@@H]1CCCN1C(=O)OCc1ccccc1)C(=O)N(CC(=O)O)S(=O)(=O)c1ccc(-c2ccccc2)cc1`, the Stability result in data set [3] and in data set [4] was “Stable” throughout. Further, the IC50 (as a rule, the concentration at which inhibition is half-maximal) in data set [1] came out at 13 µM. For the same molecule, the half-life in data set [2] is 27 h.
In data set [2], `COc1ccc(S(=O)(=O)N(CC(=O)O)C(=O)[C@H](CC(C)C)NC(=O)[C@@H]2CCCN2C(=O)OCc2ccccc2)cc1` had a half-life of 77 h.
As for `COc1ccc(S(=O)(=O)NCC(=O)N[C@@H](CC(C)C)C(=O)N[C@@H](CCC(=O)O)C(=O)N[C@@H](CCC(=O)O)C(=O)N[C@@H](C)C(N)=O)cc1` ({Benzenesulfonyl(4-OMe)}-GLEEA-NH2), in data set [5], the Drug metabolism result is recorded as “Not Active”.
`CC(C)C[C@H](NC(=O)CNS(=O)(=O)c1ccc(-c2ccccc2)cc1)C(=O)N[C@@H](CCC(=O)O)C(=O)N[C@@H](CCC(=O)O)C(=O)N[C@@H](C)C(N)=O` ({Benzenesulfonyl(4-Ph)}-GLEEA-NH2) displayed an IC50 in data set [1] of 48 µM. The Drug metabolism entry in data set [5] is listed as “Not Active”.
